Rows were chosen to be rich in hits. Some 3.7% of all compounds tested hit in one or more screens of this group.
PGE2 EP2 inh – human EP2 receptor antagonists, primary screen, TR-FRET cAMP, C6 glioma cells; Prostaglandin E2 receptor EP2 subtype (Homo sapiens), P43116; C6 glioma cells expressing human EP2; cells stimulated with saturating PGE2; AID 1422, 2008; 260,000 compounds, 0.52% hits; inhibition, % at 25 µM;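 active = percent inhibition above 40 after rounding to a whole number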;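 note: rat C6 glioma host cells with rolipram phosphodiesterase inhibitor present; the protocol text gives 20 µM as final concentration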
GPR7 antag – GPR7 receptor antagonists, primary screen, cell-based, fluorescence, single concentration. Neuropeptides B/W receptor type 1 (Homo sapiens), P48145. GPR7-expressing cells, fluorescence antagonist assay. inhibition, % at 4.4 µM. 290,000 compounds, 1.1% hits; in the data active = inhibition above about 16%, passing the limit was not always enough;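 note: cells stimulated with the agonist NPW; 0% = agonist with vehicle and 100% = vehicle without agonist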
OX1R antag-1 – antagonists of human orexin 1 receptor (OX1R). inhibition, % at 6.6 µM. 330,000 compounds, 1.8% hits. OX1R-expressing cells, FRET antagonist read-out; in the data active = inhibition mostly above about 38%, no sharp cut-off; inactive = mostly below about 40%;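 note: 0% = agonist challenge alone and 100% = reference antagonist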
Target sequence (O43613 whole entry, looked up): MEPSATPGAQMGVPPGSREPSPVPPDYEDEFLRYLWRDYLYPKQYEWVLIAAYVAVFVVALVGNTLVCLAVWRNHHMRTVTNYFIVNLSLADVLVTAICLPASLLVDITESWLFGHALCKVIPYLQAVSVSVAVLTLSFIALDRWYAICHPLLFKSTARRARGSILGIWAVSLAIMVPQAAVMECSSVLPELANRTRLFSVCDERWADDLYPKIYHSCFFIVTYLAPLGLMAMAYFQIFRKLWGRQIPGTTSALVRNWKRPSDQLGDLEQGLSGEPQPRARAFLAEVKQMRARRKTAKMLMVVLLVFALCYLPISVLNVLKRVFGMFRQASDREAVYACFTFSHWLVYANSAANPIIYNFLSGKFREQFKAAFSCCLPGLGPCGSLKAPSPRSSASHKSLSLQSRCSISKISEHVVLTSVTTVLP
EP2 mod – EP2 receptor modulators, cAMP readout, primary screen, cell-based, HTRF cAMP, PGE2 stimulation. Prostaglandin E2 receptor EP2 subtype (Homo sapiens), P43116. EP2-expressing cells, cAMP HTRF FRET, PGE2 co-stimulation. induction, % at 25 µM. 260,000 compounds, 0.83% hits. AID 940, 2007;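 active = compounds whose cAMP rise, as percent of the full-agonist control response, exceeds 60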;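 note: rat C6 glioma line stably carrying human EP2 under a CMV promoter; the protocol text gives 20 µM as final concentration; 100% = response of wells given 1 µM PGE2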
CHO parental Ca – ATP-evoked calcium signal inhibitors, parental CHO, primary screen, counter-screen for OX1R antagonist project, cell-based, fluorescence, Fluo-8 calcium dye | parental CHO-K1, ATP-induced calcium, Fluo-8 fluorescence | 330,000 compounds, 0.63% hits | inhibition, % at 5.6 µM;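 active = inhibition above that plate's mean sample inhibition plus 3 SD, cut at about 26% in these data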;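 note: 0% = ATP-challenged DMSO wells and 100% = DMSO wells without ATP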
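Assay system – parental CHO cells · Reagent – ATP stimulus · Detection – intracellular calcium via Fluo-8 no-wash fluorescent dye · Evaluation – percent inhibition of ATP-evoked calcium rise, normalized to controls · Controls – ATP wells versus no-ATP DMSO wells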
OX1R antag-2 – OX1R (HCRTR1) antagonists, primary screen, fluorescence, CHO/OX1R cells, Fluo-8 calcium, orexin A | Orexin/Hypocretin receptor type 1 (Homo sapiens), O43613 | Fluo-8 calcium fluorescence | inhibition, % at 5 µM | 330,000 compounds, 0.43% hits | AID 434989, 2010;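 active = inhibition above its plate's threshold, mean inhibition of all tested compounds on the plate plus 3 SD, cut at about 37% in these data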;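 note: 0% = orexin A challenge wells and 100% = SB-334867-A antagonist wells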
OX1R HTRF conf – OX1R (HCRTR1) antagonists, confirmation, cell-based, HTRF | OX1R-expressing cells, HTRF antagonist assay | inhibition, % at 6.6 µM | 1,800 compounds, 49% hits | shares compounds with OX1R antag-1; in the data active = inhibition above about 55%;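 note: CHO cells expressing OX1R stimulated with orexin A at about EC80; 0% = agonist challenge alone and 100% = reference antagonist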
CHO-K1 HTRF – signal inhibition in parental CHO-K1 cells, counter-screen for OX1R antagonist project, cell-based, HTRF; shares compounds with OX1R antag-1; HTRF counterscreen; inhibition, % at 6.6 µM; 1,800 compounds, 48% hits; AID 493232, 2011; in the data active = inhibition above about 17%;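 note: 0% = agonist challenge with vehicle and 100% = vehicle alone without agonist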
* marks the source's active call; other numbers are inactive results.

What do the screens show for `Cc1ccccc1S(=O)(=O)N1[C@@H](c2ccc(Br)cc2)C(C(=O)O)=CC[C@H]1c1ccc(Cl)cc1`?
OX1R antag-1: 33.6; CHO parental Ca: -11.8; OX1R antag-2: 7.2

What do the screens show for `Clc1ccc(-c2nnc3n2CCCCC3)cc1`?
PGE2 EP2 inh: 18.2; GPR7 antag: 11.0; OX1R antag-1: 18.0; EP2 mod: 3.1; CHO parental Ca: -2.8; OX1R antag-2: -24.8

Results for CCOC(=O)CCNC(=O)N1CCCC(N(C)CCc2ccccc2)C1 (stereo unspecified) ?
GPR7 antag: -7.8; OX1R antag-1: 1.9; CHO parental Ca: -11.2; OX1R antag-2: -15.9

How did CN(CCCCCCN(C)Cc1ccccc1O)Cc1ccccc1O do in these assays?
GPR7 antag: -5.6; OX1R antag-1: 1.1; CHO parental Ca: -12.0; OX1R antag-2: -2.3

What do the screens show for `Nc1c([N+](=O)[O-])cc(-c2cnc[nH]2)cc1[N+](=O)[O-]`?
PGE2 EP2 inh: 4.4; GPR7 antag: -17.8; OX1R antag-1: 102.3*; EP2 mod: 4.8; CHO parental Ca: 7.0; OX1R antag-2: 3.1; OX1R HTRF conf: 60.9*; CHO-K1 HTRF: 102.0*

Results for NCCCC[C@@H]1NC(=O)c2cc([N+](=O)[O-])cc(I)c2SC[C@@H](C(=O)NCC(N)=O)NC(=O)CNC1=O ?
PGE2 EP2 inh: 10.7; GPR7 antag: 2.1; OX1R antag-1: 86.7*; EP2 mod: 26.1; CHO parental Ca: -1.1; OX1R antag-2: -15.2; OX1R HTRF conf: 30.7; CHO-K1 HTRF: 56.1*

What do the screens show for `CCCc1cc(-c2n[nH]c(=S)n2CC)cs1`?
PGE2 EP2 inh: 16.8; GPR7 antag: -0.7; OX1R antag-1: 5.6; EP2 mod: 33.5; CHO parental Ca: -21.2; OX1R antag-2: -18.1

How did O=C(O)c1ccc2nc3c(nc2c1)-c1ccccc1C3=O do in these assays?
PGE2 EP2 inh: 23.4; GPR7 antag: -5.8; OX1R antag-1: active; EP2 mod: 8.0; CHO parental Ca: -9.0; OX1R antag-2: 9.9; OX1R HTRF conf: 64.5*; CHO-K1 HTRF: 83.7*

How did Cc1ccc(S(=O)(=O)N[C@H](C(=O)OCn2nnc3ccccc3c2=O)C(C)C)cc1 do in these assays?
PGE2 EP2 inh: 16.6; GPR7 antag: -10.0; OX1R antag-1: 6.2; EP2 mod: 16.8; CHO parental Ca: -22.1; OX1R antag-2: -32.5

What do the screens show for `COc1ccc(CNCCC(c2ccccc2)C2CCOC(C)(C)C2)cc1` (stereo unspecified)?
PGE2 EP2 inh: 5.0; GPR7 antag: 15.6; OX1R antag-1: 12.8; EP2 mod: -32.4; CHO parental Ca: 5.1; OX1R antag-2: -30.5

What do the screens show for `CCOc1c2ccc(C(=O)NCc3ccc4c(c3)OCO4)cc2nn1CCOC`?
PGE2 EP2 inh: 5.8; GPR7 antag: -5.4; OX1R antag-1: 19.2; EP2 mod: -11.1; CHO parental Ca: -7.2; OX1R antag-2: -4.6

How did Cn1ccnc1Sc1ccc(C(N)=O)cc1[N+](=O)[O-] do in these assays?
PGE2 EP2 inh: 0.8; GPR7 antag: -3.0; OX1R antag-1: 93.7*; EP2 mod: 25.1; CHO parental Ca: 4.6; OX1R antag-2: 3.7; OX1R HTRF conf: 37.5; CHO-K1 HTRF: 31.9*

How did O=C(N/N=C/c1c(Cl)[nH]c2ccccc12)c1ccc2c(c1)OCCO2 do in these assays?
PGE2 EP2 inh: 3.8; GPR7 antag: 1.2; OX1R antag-1: 78.6*; EP2 mod: -51.2; CHO parental Ca: 1.9; OX1R antag-2: 2.9; OX1R HTRF conf: 86.5*; CHO-K1 HTRF: -3.1

Bioassay records deposited in PubChem BioAssay by several laboratories.
